From PMC7797712 (Medicinal Chemistry Research, 2021) come the findings set out here.

One experiment relates to cytoplasmic HBV-DNA replication in AML12HBV10 cells. Kind of experiment: Antiviral assay in AML12HBV10 cells. To be noted: AML12HBV10 cells; SAR statement of the text. The format is cell-based, hepatitis B virus. Put shortly:
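AML12-derived mouse hepatocyte line carrying a tetracycline-inducible, envelope-deficient HBV genome; seeded at 2 × 10^4 cells/well in tetracycline-free medium. Next day, mock or twofold serial dilution (10 to 0.08 µM) for 48 h. Cells lysed in Tris-HCl pH 7.5/EDTA/NaCl/1% NP-40. Half the lysate NaOH-denatured, neutralised, dot-blotted and hybridised with 32P-labelled HBV minus-strand riboprobe. Phosphorimager quantification; EC50 = concentration reducing HBV DNA by 50%.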
For `COc1ccc(CN2CN(C(=O)Nc3ccc(F)c(Cl)c3)CCC2=O)c(OC)c1` [Compound 28, N-(3-chloro-4-fluorophenyl)-3-(2,4-dimethoxybenzyl)-4-oxotetrahydropyrimidine-1(2H)-carboxamide], the “Anti-HBV potency compared with 27 (58031), in words” value is “slightly weaker potency”.
With `O=C1CCN(C(=O)Nc2ccc(F)c(Cl)c2)CN1Cc1ccncc1` [Compound 29, N-(3-chloro-4-fluorophenyl)-4-oxo-3-(pyridin-4-ylmethyl)tetrahydropyrimidine-1(2H)-carboxamide], the “Anti-HBV potency compared with 27 (58031), in words” value is listed as “less active”.
With `O=C1CCN(C(=O)Nc2ccc(F)c(Cl)c2)CN1Cc1ccccn1` [Compound 30, N-(3-chloro-4-fluorophenyl)-4-oxo-3-(pyridin-2-ylmethyl)tetrahydropyrimidine-1(2H)-carboxamide], the “Anti-HBV potency compared with 27 (58031), in words” value is “less active”.
For the molecule `O=C1CCN(C(=O)Nc2ccc(F)c(Cl)c2)CN1CC1CCN(c2ccccc2)C1` (stereo not shown) [Compound 32, N-(3-chloro-4-fluorophenyl)-4-oxo-3-((1-phenylpyrrolidin-3-yl)methyl)tetrahydropyrimidine-1(2H)-carboxamide], the “Anti-HBV potency compared with 27 (58031), in words” value is reported as “failed to improve the potencies”.
Same read-out and setting: in the case of `O=C1CCN(C(=O)Nc2ccc(F)c(Cl)c2)CN1CC1CN(c2ccccc2)C(=O)O1` (stereo not shown) [Compound 33, N-(3-chloro-4-fluorophenyl)-4-oxo-3-((2-oxo-3-phenyloxazolidin-5-yl)methyl)tetrahydropyrimidine-1(2H)-carboxamide] it was “failed to improve the potencies”; in that of `O=C1CCN(C(=O)Nc2cccc(Cl)c2)CN1Cc1ccc(F)cc1F` [Compound 35, N-(3-chlorophenyl)-3-(2,4-difluorobenzyl)-4-oxotetrahydropyrimidine-1(2H)-carboxamide], “comparable activities”.
As for `O=C1CCN(C(=O)Nc2ccc(F)c(C(F)F)c2)CN1Cc1ccc(F)cc1F` [Compound 36, 3-(2,4-difluorobenzyl)-N-(3-(difluoromethyl)-4-fluorophenyl)-4-oxotetrahydropyrimidine-1(2H)-carboxamide], the “Anti-HBV potency compared with 27 (58031), in words” value is listed as “comparable activities”.
The same measure, in the same setting: in the case of `O=C1CCN(C(=O)Nc2cc(F)c(F)c(F)c2)CN1Cc1ccc(F)cc1F` [Compound 40, 3-(2,4-difluorobenzyl)-4-oxo-N-(3,4,5-trifluorophenyl)tetrahydropyrimidine-1(2H)-carboxamide] it was “reduced the activities”.
For `O=C1CCN(C(=O)Nc2cc(F)c(F)cc2Cl)CN1Cc1ccc(F)cc1F` [Compound 41, N-(2-chloro-4,5-difluorophenyl)-3-(2,4-difluorobenzyl)-4-oxotetrahydropyrimidine-1(2H)-carboxamide], the “Anti-HBV potency compared with 27 (58031), in words” value was “reduced the activities”.
Regarding `O=C1CCN(C(=O)Nc2cc(Cl)c(F)c(Cl)c2)CN1Cc1ccc(F)cc1F` [Compound 42, N-(3,5-dichloro-4-fluorophenyl)-3-(2,4-difluorobenzyl)-4-oxotetrahydropyrimidine-1(2H)-carboxamide], the “Anti-HBV potency compared with 27 (58031), in words” value is on record as “reduced the activities”.
Consider `O=C1CCN(C(=O)NCc2ccccc2F)CN1Cc1ccc(F)cc1F` [Compound 43, 3-(2,4-difluorobenzyl)-N-(2-fluorobenzyl)-4-oxotetrahydropyrimidine-1(2H)-carboxamide], for which the “Anti-HBV potency compared with 27 (58031), in words” value is “not tolerated”.
Still for that read-out and setting: in the case of `CC1CC(=O)N(Cc2ccc(F)cc2F)CN1C(=O)Nc1ccc(F)c(Cl)c1` (stereo not shown) [Compound 44, N-(3-chloro-4-fluorophenyl)-3-(2,4-difluorobenzyl)-6-methyl-4-oxotetrahydropyrimidine-1(2H)-carboxamide] it was “reduced activity”.
As to `O=C1CC(Cc2cc(F)c(F)cc2F)N(C(=O)Nc2ccc(F)c(Cl)c2)CN1Cc1ccc(F)cc1F` (stereo not shown) [Compound 45, N-(3-chloro-4-fluorophenyl)-3-(2,4-difluorobenzyl)-4-oxo-6-(2,4,5-trifluorobenzyl)tetrahydropyrimidine-1(2H)-carboxamide], the “Anti-HBV potency compared with 27 (58031), in words” value is “deteriorated the potency”.
The same measure, in the same setting: in the case of `O=C1CC(CN2CCC(F)(F)CC2)N(C(=O)Nc2ccc(F)c(Cl)c2)CN1Cc1ccc(F)cc1F` (stereo not shown) [Compound 46, N-(3-chloro-4-fluorophenyl)-3-(2,4-difluorobenzyl)-6-((4,4-difluoropiperidin-1-yl)methyl)-4-oxotetrahydropyrimidine-1(2H)-carboxamide] it was “deteriorated the potency”.
The same measure, in the same setting: in the case of `O=C1CC(CN2CCC(F)(F)C2)N(C(=O)Nc2ccc(F)c(Cl)c2)CN1Cc1ccc(F)cc1F` (stereo not shown) [Compound 47, N-(3-chloro-4-fluorophenyl)-3-(2,4-difluorobenzyl)-6-((3,3-difluoropyrrolidin-1-yl)methyl)-4-oxotetrahydropyrimidine-1(2H)-carboxamide] it was “deteriorated the potency”.
As to `CC1(C)CN(C(=O)Nc2ccc(F)c(Cl)c2)CN(Cc2ccc(F)cc2F)C1=O` [Compound 48, N-(3-chloro-4-fluorophenyl)-3-(2,4-difluorobenzyl)-5,5-dimethyl-4-oxotetrahydropyrimidine-1(2H)-carboxamide], the “Anti-HBV potency compared with 27 (58031), in words” value is recorded as “diminished the activities only by two to threefold”.
Take `O=C1C2CCCC2N(C(=O)Nc2ccc(F)c(Cl)c2)CN1Cc1ccc(F)cc1F` (stereo not shown) [Compound 49, N-(3-chloro-4-fluorophenyl)-3-(2,4-difluorobenzyl)-4-oxooctahydro-1H-cyclopenta[d]pyrimidine-1-carboxamide]: the “Anti-HBV potency compared with 27 (58031), in words” value is “diminished the activities only by two to threefold”.
Same read-out and setting: in the case of `O=C(Nc1ccc(F)c(Cl)c1)N1CC(c2ccccc2)C(=O)N(Cc2ccc(F)cc2F)C1` (stereo not shown) [Compound 50, N-(3-chloro-4-fluorophenyl)-3-(2,4-difluorobenzyl)-4-oxo-5-phenyltetrahydropyrimidine-1(2H)-carboxamide] it was “comparable or slightly better potencies”; in that of `O=C(Nc1ccc(F)c(Cl)c1)N1CC(Cc2ccccc2)C(=O)N(Cc2ccc(F)cc2F)C1` (stereo not shown) [Compound 51, 5-benzyl-N-(3-chloro-4-fluorophenyl)-3-(2,4-difluorobenzyl)-4-oxotetrahydropyrimidine-1(2H)-carboxamide], “diminished the activities only by two to threefold”.
On the same count and under the same terms, in the case of `O=C(Nc1ccc(F)c(Cl)c1)N1CC(n2cc(C3CC3)nn2)C(=O)N(Cc2ccc(F)cc2F)C1` (stereo not shown) [Compound 52, N-(3-chloro-4-fluorophenyl)-5-(4-cyclopropyl-1H-1,2,3-triazol-1-yl)-3-(2,4-difluorobenzyl)-4-oxotetrahydropyrimidine-1(2H)-carboxamide] it was “comparable or slightly better potencies”.

Still in this experiment, the particulars now being: Hepatitis B virus, AML12HBV10, 48 h, read-out: EC50 (50% inhibitory concentration of cytoplasmic HBV-DNA replication).
With `O=C1CCN(C(=O)Nc2ccc(F)c(Cl)c2)CN1Cc1ccc(F)cc1` [Compound 21, N-(3-chloro-4-fluorophenyl)-3-(4-fluorobenzyl)-4-oxotetrahydropyrimidine-1(2H)-carboxamide], the EC50 was found to be 2.02 µM.
Still for that read-out and setting: under `O=C1CCN(C(=O)Nc2ccc(F)c(Cl)c2)CN1CCc1ccc(F)cc1` [Compound 22, N-(3-chloro-4-fluorophenyl)-3-(4-fluorophenethyl)-4-oxotetrahydropyrimidine-1(2H)-carboxamide] stands 5.08 µM.
